From PMC4834983 (Journal of medicinal chemistry, 2015)
“Also recorded” adds a separate entry of the source. Values belong to the compound of their own block, whether it stands above or below them.

Key:
pYStat3 = assay: Immunoblotting of pStat3 in treated U251MG cells; format: cell-based, human; conditions: for effect on pStat3 in treated tumor cells: 5 μM, glioma cells, immunoblotting
How it was run: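 Whole-cell lysates from U251MG cells given test compound at 5 μM for 0–24 h, or at 0–5 μM for 2 h. Immunoblotted for pY705Stat3 and total Stat3, with GAPDH as loading reference.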

[1] = Cysteamine 1H NMR test for Michael acceptor reactivity; format: physicochemical; conditions: DMSO-d6, 1H NMR
Stat3:Stat3 = Stat3:Stat3 (Mus musculus, UniProt P42227); assay: Cell-free EMSA, nuclear extracts pre-incubated with compound, hSIE probe; format: biochemical; conditions: 5 μM, 30 min pre-incubation, NIH3T3/v-Src nuclear extracts
MDA-MB-231 cells = assay: CyQuant cell proliferation assay; format: cell-based, human; conditions: Homo sapiens, MDA-MB-231, 72 h, read-out: IC50 cell proliferation MDA-MB-231
How it was run: (§1)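 CyQuant DNA-dye proliferation assay on cultured cells after 72 h exposure to test compound. Viability expressed relative to DMSO-treated control cells.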

pErk1/2MAPK [2] = assay: Immunoblotting, U251MG glioma cells; format: cell-based, human; conditions: 5 μM
How it was run: (§2)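 U251MG cells given 5 μM test compound for 0–24 h. Whole-cell lysates of equal total protein immunoblotted for pErk1/2, Erk1/2, pS-Akt, Akt, pJAK2, JAK2, SOCS3 and PTP1B, with β-actin or GAPDH as loading reference.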

G12 cells = assay: Growth of glioma patient-derived xenograft cells in vitro; format: cell-based; conditions: Homo sapiens, read-out: inhibitory activity against G12 cell growth
pStat1 = assay: Immunoblotting, EGF-stimulated NIH3T3/hEGFR fibroblasts; format: cell-based, mouse; conditions: 5 μM pre-treatment
How it was run: (§3)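 NIH3T3/hEGFR fibroblasts pretreated with or without 5 μM test compound for 3 h, then stimulated with 1 μg/ml EGF for 12 min. Whole-cell lysates, equal total protein, immunoblotted for pStat1/Stat1, pStat5/Stat5 and pErk1/2/Erk1/2.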

Stat5:Stat5 = assay: Cell-free EMSA, EGF-stimulated NIH3T3/hEGFR nuclear extracts, MGFe probe; format: biochemical, mouse; conditions: 5 μM, 30 min pre-incubation
How it was run: (§4)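 Nuclear extracts from EGF-stimulated NIH3T3/hEGFR fibroblasts, containing active Stat1, Stat3 and Stat5, preincubated with 5 μM test compound for 30 min at room temperature. Then incubated 30 min with 32P-labelled probe before EMSA: hSIE (Stat1/Stat3 binding) or MGFe (bovine β-casein element; Stat1/Stat5 binding). STAT:DNA bands quantified as percent of control.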

pStat3 = assay: Immunoblotting of pStat3 in patient-derived xenograft cells; format: cell-based, human; conditions: 5 μM, 3 h
How it was run: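 Glioma patient-derived xenograft G22 cells (DMEM, 5–10% heat-inactivated FBS) given 5 μM test compound for 0–24 h. Whole-cell lysates immunoblotted for pStat3 and Stat3, with GAPDH as loading reference.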

Stat1:Stat1 = target: T1, Stat1:Stat1 (Mus musculus, UniProt P42225); assay: Cell-free EMSA, EGF-stimulated NIH3T3/hEGFR nuclear extracts; format: biochemical; conditions: 5 μM, 30 min pre-incubation
T1 sequence (P42225 2-749 limits assumed): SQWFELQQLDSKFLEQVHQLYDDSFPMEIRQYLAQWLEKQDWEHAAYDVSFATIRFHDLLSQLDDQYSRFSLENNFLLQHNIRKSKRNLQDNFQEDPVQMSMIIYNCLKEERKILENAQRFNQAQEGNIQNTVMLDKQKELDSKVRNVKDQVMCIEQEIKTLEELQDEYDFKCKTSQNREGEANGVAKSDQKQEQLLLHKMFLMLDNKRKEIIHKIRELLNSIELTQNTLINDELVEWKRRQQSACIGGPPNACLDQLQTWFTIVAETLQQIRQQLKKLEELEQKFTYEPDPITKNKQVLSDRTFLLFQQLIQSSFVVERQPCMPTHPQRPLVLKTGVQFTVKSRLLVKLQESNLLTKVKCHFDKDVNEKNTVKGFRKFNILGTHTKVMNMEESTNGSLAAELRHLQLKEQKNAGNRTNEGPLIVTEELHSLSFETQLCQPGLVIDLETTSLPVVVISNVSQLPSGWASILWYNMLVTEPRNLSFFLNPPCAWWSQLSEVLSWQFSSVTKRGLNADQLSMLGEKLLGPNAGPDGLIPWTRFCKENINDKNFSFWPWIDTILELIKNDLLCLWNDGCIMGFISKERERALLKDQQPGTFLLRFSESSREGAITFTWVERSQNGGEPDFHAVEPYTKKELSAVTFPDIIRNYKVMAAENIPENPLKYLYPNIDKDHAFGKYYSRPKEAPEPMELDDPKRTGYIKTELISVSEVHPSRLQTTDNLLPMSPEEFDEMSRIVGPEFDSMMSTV
How it was run: as §4

U373MG cells = assay: CyQuant cell proliferation assay; format: cell-based; conditions: Homo sapiens, U373 MG, 72 h, read-out: IC50 cell proliferation U373MG
How it was run: as §1

pS-Akt = assay: Immunoblotting, U251MG glioma cells; format: cell-based, human; conditions: 5 μM
How it was run: as §2

[3] = test system: protein tyrosine phosphatase (PTP)1B; assay: Immunoblotting, U251MG glioma cells; format: cell-based, human; conditions: 5 μM
How it was run: as §2

MCF-7 cells = assay: CyQuant cell proliferation assay; format: cell-based; conditions: Homo sapiens, MCF7, 72 h, read-out: IC50 cell proliferation MCF-7
How it was run: as §1

[4] = test system: suppressors of cytokine signaling (SOCS)3; assay: Immunoblotting, U251MG glioma cells; format: cell-based, human; conditions: 5 μM
How it was run: as §2

SF295 cells = assay: CyQuant cell proliferation assay; format: cell-based; conditions: Homo sapiens, SF-295, 72 h, read-out: IC50 cell proliferation SF295
How it was run: as §1

pStat5 = assay: Immunoblotting, EGF-stimulated NIH3T3/hEGFR fibroblasts; format: cell-based, mouse; conditions: 5 μM pre-treatment
How it was run: as §3

NIH3T3 cells [5] = assay: Colony survival assay; format: cell-based, mouse; conditions: 5 μM or less
How it was run: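 Cells seeded as single cells at 250 per well and treated once the next day with test compound (0–5 μM) for 72 h. Grown until large colonies were visible: 1 week for NIH3T3, 2 weeks for U251MG. Colonies stained with crystal violet for 4 h and counted.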

G22 cells [6] = assay: Growth of glioma patient-derived xenograft cells in vitro; format: cell-based; conditions: Homo sapiens, read-out: inhibitory activity against growth of G22 cells
pErk1/2MAPK [7] = assay: Immunoblotting, EGF-stimulated NIH3T3/hEGFR fibroblasts; format: cell-based, mouse; conditions: 5 μM pre-treatment
How it was run: as §3

G22 cells [8] = assay: 3D spheroid assay; format: cell-based, human; conditions: 5 μM, treated once
Stat3 = Stat3 DNA-binding activity/EMSA of nuclear extracts from treated glioma cells; format: cell-based, human; conditions: for effect on Stat3 DNA-binding activity in treated tumor cells: 5 μM, glioma cells, EMSA
U251MG cells [9] = assay: Scratch assay for migration; format: cell-based, human; conditions: 5 μM, 19-h treatment
How it was run: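 Sub-confluent U251MG monolayers wounded with pipette tips and treated once with test compound (0–5 μM) or DMSO vehicle. Cells allowed to migrate into the denuded area over 19 h, then imaged by microscopy at 10×.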

G10 cells = assay: Growth of glioma patient-derived xenograft cells in vitro; format: cell-based; conditions: Homo sapiens, read-out: inhibitory activity against growth of G10 cells
U251MG cells [10] = assay: Immunofluorescence staining/confocal microscopy of mitosis; format: cell-based, human; conditions: 15 h treatment
How it was run: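 U251MG cells on coverslips synchronised by double thymidine block (2 mM) and released for 9 h. Then given DMSO, 100 nM paclitaxel or 8 μM test compound for 15 h. Fixed in 4% paraformaldehyde, permeabilised with 0.1% digitonin and blocked in 0.2% BSA. Stained with anti-β-tubulin (1:350) and anti-MAP1B (1:300) for 1 h at room temperature, then fluorescent secondaries and DAPI; confocal imaging.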

U251MG cells [11] = assay: CyQuant cell proliferation assay; format: cell-based, human
How it was run: as §1

NIH3T3 cells [12] = assay: CyQuant cell proliferation assay; format: cell-based, mouse; conditions: 5 μM
How it was run: as §1

U251MG cells [13] = assay: Apoptosis by PARP or caspase cleavage; format: cell-based, human; conditions: 24 or 48 h

Sequence of Stat3:Stat3 (P42227 2-770 limits assumed): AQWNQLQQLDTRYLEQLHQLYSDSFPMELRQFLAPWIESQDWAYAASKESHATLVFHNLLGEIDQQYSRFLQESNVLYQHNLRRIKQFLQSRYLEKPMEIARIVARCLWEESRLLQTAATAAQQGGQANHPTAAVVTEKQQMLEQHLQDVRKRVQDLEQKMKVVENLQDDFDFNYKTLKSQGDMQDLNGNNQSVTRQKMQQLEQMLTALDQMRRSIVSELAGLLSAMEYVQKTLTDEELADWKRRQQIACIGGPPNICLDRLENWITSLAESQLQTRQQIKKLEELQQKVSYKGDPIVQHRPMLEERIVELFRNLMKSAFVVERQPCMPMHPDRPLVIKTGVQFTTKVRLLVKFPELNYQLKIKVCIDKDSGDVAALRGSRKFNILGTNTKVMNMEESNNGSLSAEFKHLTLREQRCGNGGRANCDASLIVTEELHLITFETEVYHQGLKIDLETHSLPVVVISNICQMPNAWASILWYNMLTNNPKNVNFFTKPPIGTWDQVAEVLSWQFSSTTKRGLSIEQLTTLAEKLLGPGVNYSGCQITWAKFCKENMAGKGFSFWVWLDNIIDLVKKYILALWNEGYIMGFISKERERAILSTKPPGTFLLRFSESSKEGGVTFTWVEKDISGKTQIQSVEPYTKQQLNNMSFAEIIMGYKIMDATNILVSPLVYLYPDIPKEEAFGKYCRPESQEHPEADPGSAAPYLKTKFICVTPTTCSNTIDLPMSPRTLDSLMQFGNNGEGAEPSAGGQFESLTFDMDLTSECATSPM

SMILES: CC(=O)OCC1=C2/C(=C\[C@@]3(C)CC[C@](O)(O3)[C@H](C)C[C@@H]2O)OC1=O [Compound 11]
- effect on Stat5:Stat5 activity, cell-free EMSA (Stat5:Stat5): weak effects
- effect on Stat1:Stat1 activity, cell-free EMSA (Stat1:Stat1): weak effects
- chromatid structures and sister-chromatids segregation (mitosis) (U251MG cells [10]): minimal effect
- effect on pStat3 in treated tumor cells (pYStat3): weak effect
- Stat3:Stat3/DNA-binding activity (complexation), cell-free EMSA (Stat3:Stat3): diminished
- effect on Stat3 DNA-binding activity in treated tumor cells (Stat3): weak effect

SMILES: C=C1C(=O)O[C@@H]2/C=C(\C)CC/C=C(\C)CC[C@@H]12 [costunolide, reference compound]
- Stat3 activity in tumor cells, control compounds (pYStat3; Fig. S5E(ii)): did not inhibit
- Michael acceptor reaction with cysteamine [1]: formation of diastereomeric Michael adduct mixtures
- cell growth activity, control compounds (U251MG cells [11]; panel of cell lines, Fig. S5E(i)): poorly-active or non-specific in activity

SMILES: CC(=O)O[C@H]1C(=O)[C@@]2(C)[C@H]([C@H](OC(=O)c3ccccc3)[C@]3(O)C[C@H](OC(=O)[C@H](O)[C@@H](NC(=O)c4ccccc4)c4ccccc4)C(C)=C1C3(C)C)[C@]1(OC(C)=O)CO[C@@H]1C[C@@H]2O [paclitaxel, reference compound]
- chromatid structures and sister-chromatids segregation (mitosis) (U251MG cells [10]): caused strong defects
- apoptosis measured by PARP or caspase cleavage (U251MG cells [13]): induced apoptosis

SMILES: CN[C@@H]1C[C@H]2O[C@@](C)([C@@H]1OC)n1c3ccccc3c3c4c(c5c6ccccc6n2c5c31)C(=O)NC4 [staurosporine]
- apoptosis measured by PARP or caspase cleavage (U251MG cells [13]): induced apoptosis

Second part, led by results:

- Michael acceptor reaction with cysteamine [1]: indicative of Michael acceptor reactions
SMILES: C=C(C)C(=O)O[C@H]1C[C@@H](C)[C@]2(OC)CC[C@](C)(/C=C3/OC(=O)C(COC(C)=O)=C31)O2 [Compound 9]
- effect on pStat3 in treated tumor cells (pYStat3): little impact
- Stat3:Stat3/DNA-binding activity (complexation), cell-free EMSA (Stat3:Stat3): no effect; also recorded: only weakly inhibited

- IC50 (MDA-MB-231 cells): 5.2 to 9.1 µM
- effect on Stat1:Stat1 activity, cell-free EMSA (Stat1:Stat1): weak effects
- Michael acceptor reaction with cysteamine [1]: Michael acceptor reactions have occurred
- IC50 (MCF-7 cells): 4.8 to 9.6 µM
- Stat3:Stat3/DNA-binding activity (complexation), cell-free EMSA (Stat3:Stat3): diminished
SMILES: C/C=C(\C)C(=O)O[C@H]1C[C@@H](C)[C@]2(OC)CC[C@](C)(/C=C3/OC(=O)C(COC(C)=O)=C31)O2 [Compound 10]
- effect on pErk1/2MAPK levels (pErk1/2MAPK [2]): no effects
- inhibition at 5 µM (G12 cells): 25 to 35%
- effect on EGF-stimulated pStat1 levels (pStat1): no effect
- effect on Stat5:Stat5 activity, cell-free EMSA (Stat5:Stat5): weak effects
- effect on Phospho-Stat3 in G22 cells (pStat3): moderate inhibition
- IC50 (U373MG cells): 6.6 to 8.2 µM
- effect on pS-Akt levels (pS-Akt): no effects
- effect on pStat3 in treated tumor cells (pYStat3): strongly inhibited
- effect on PTP1B levels [3]: no effects
- effect on SOCS3 levels [4]: no effects
- IC50 (SF295 cells): 7.4 to 18.3 µM
- effect on EGF-stimulated pStat5 levels (pStat5): no effect
- effects on NIH3T3 colony numbers (NIH3T3 cells [5]): moderate or none
- inhibition at 5 µM (G22 cells [6]): 45 to 60%
- effect on EGF-stimulated pErk1/2MAPK levels (pErk1/2MAPK [7]): no effect
- 3D spheroid growth (G22 cells [8]): modest
- effect on Stat3 DNA-binding activity in treated tumor cells (Stat3): strongly inhibited
- migration into the denuded area (U251MG cells [9]): slowed migration
- inhibition at 5 µM (G10 cells): 45 to 60%

- IC50 (MDA-MB-231 cells): 5.2 to 9.1 µM
- effect on Stat1:Stat1 activity, cell-free EMSA (Stat1:Stat1): weak effects
- IC50 (MCF-7 cells): 4.8 to 9.6 µM
- Stat3:Stat3/DNA-binding activity (complexation), cell-free EMSA (Stat3:Stat3): diminished
SMILES: C/C=C(/C)C(=O)O[C@H]1C[C@@H](C)[C@]2(O)CC[C@](C)(/C=C3/OC(=O)C(COC(C)=O)=C31)O2 [Compound 20]
- effect on pErk1/2MAPK levels (pErk1/2MAPK [2]): no effects
- effect on EGF-stimulated pStat1 levels (pStat1): no effect
- effect on Stat5:Stat5 activity, cell-free EMSA (Stat5:Stat5): weak effects
- IC50 (U373MG cells): 6.6 to 8.2 µM
- effect on pS-Akt levels (pS-Akt): no effects
- effect on pStat3 in treated tumor cells (pYStat3): strongly inhibited
- effect on PTP1B levels [3]: no effects
- effect on SOCS3 levels [4]: no effects
- IC50 (SF295 cells): 7.4 to 18.3 µM
- effect on EGF-stimulated pStat5 levels (pStat5): no effect
- effect on EGF-stimulated pErk1/2MAPK levels (pErk1/2MAPK [7]): no effect
- effect on Stat3 DNA-binding activity in treated tumor cells (Stat3): strongly inhibited

- Stat3:Stat3/DNA-binding activity (complexation), cell-free EMSA (Stat3:Stat3): diminished
- IC50 (Stat3; Homo sapiens, U-251, read-out: IC50 Stat3 DNA-binding activity in treated cells): 0.5 to 2.5 µM
SMILES: C/C=C(\C)C(=O)OCC1=C2/C(=C\[C@@]3(C)CC[C@](O)(O3)[C@H](C)C[C@@H]2OC(=O)/C(C)=C/C)OC1=O [Compound 38]
- effect on pStat3 in treated tumor cells (pYStat3): suppressed
- activity against U251MG cell growth (U251MG cells [11]; 5 μM): retained or improved the inhibitory potency
- effect on NIH3T3 growth (NIH3T3 cells [12]): inhibited NIH3T3 growth
- effect on Stat3 DNA-binding activity in treated tumor cells (Stat3): suppressed
